Measured values reported in ChEMBL document CHEMBL1126175, “Synthesis and antibacterial activity of new tetracyclic quinolone antibacterials” (J Med Chem, 1992).
Values after ≈ are worked out from the molar mass of the structure shown.

Experiments:
Pseudomonas aeruginosa [1] = test: In vitro antibacterial activity against Pseudomonas aeruginosa IFO 3445,Pa(I),(gram-negative); assay type: functional
Outline: (§1)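 MIC by serial 2-fold agar dilution on Mueller–Hinton agar; inoculum about 10^6 CFU/mL; MIC taken as lowest concentration preventing visible growth after 18 h at 37 °C.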

Pseudomonas aeruginosa [2] = test: In vitro antibacterial activity against Pseudomonas aeruginosa E-2,Pa(E),(gram-negative); assay type: functional; outline: as §1
Staphylococcus aureus [3] = test: In vitro antibacterial activity against staphylococcus aureus IID 803,(gram-positive); assay type: functional; outline: as §1
[4] = system: Staphylococcus epidermidis; test: In vitro antibacterial activity against staphylococcus epidermidis IAM 1296, (gram-positive); assay type: functional; outline: as §1
Escherichia coli [5] = test: In vitro antibacterial activity against Escherichia coli NIHJ JC-2,(gram-negative)
Staphylococcus aureus [6] = test: In vitro antibacterial activity against staphylococcus aureus FDA 209P JC-1,Sa(F)(gram-positive); assay type: functional; outline: as §1
Enterococcus faecalis = test: In vitro antibacterial activity against Enterococcus faecalis IID 682,[…],(gram-positive); assay type: functional; outline: as §1
Escherichia coli [7] = test: In vitro antibacterial activity against Escherichia coli KC-14, Ec(K), (gram-negative); assay type: functional; outline: as §1
Klebsiella pneumoniae = test: In vitro antibacterial activity against klebsiella pneumoniae B54,Kp,(gram-negative); assay type: functional
Pseudomonas aeruginosa [8] = test: The effect on systematic infection in mice infected with Pseudomonas aeruginosa E-2, administered perorally; assay type: functional
Escherichia coli [9] = test: The effect on systematic infection in mice infected with Escherichia coli KC-14, administered perorally; assay type: functional
Outline: (§2)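 Male ddY mice (20–22 g), five per group, received 0.5 mL bacterial dilution intraperitoneally at 35 or 500 times the 50% lethal dose. Compound was given orally 1 h postinfection, suspended in 0.5% sodium (carboxymethyl)cellulose or dissolved in sterile distilled water. Survival was scored after 1 week. Oral ED50 was reported with 95% confidence limits.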

Escherichia coli [10] = test: In vitro antibacterial activity was measured against nalidixic acid resistant strain 7 from Escherichia coli KC-14; assay type: functional
Outline: (§3)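 MIC by serial 2-fold agar dilution on Mueller–Hinton agar, inoculum about 10^6 CFU/mL. Plates were incubated 37 °C for 18 h. MIC was the lowest concentration preventing visible growth.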

Escherichia coli [11] = test: In vitro antibacterial activity was measured against nalidixic acid resistant strain 6 from Escherichia coli KC-14; assay type: functional; outline: as §3
Escherichia coli [12] = test: In vitro antibacterial activity was measured against nalidixic acid resistant strain 5 from Escherichia coli KC-14; assay type: functional; outline: as §3
Escherichia coli [13] = test: In vitro antibacterial activity was measured against nalidixic acid resistant strain 2 from Escherichia coli KC-14; assay type: functional; outline: as §3
Escherichia coli [14] = test: In vitro antibacterial activity was measured against nalidixic acid resistant strain 1 from Escherichia coli KC-14; assay type: functional; outline: as §3
Escherichia coli [15] = test: In vitro antibacterial activity was measured against nalidixic acid resistant strain 3 from Escherichia coli KC-14; assay type: functional; outline: as §3
Staphylococcus aureus [16] = test: The effect on systematic infection in mice infected with Staphylococcus aureus IID 803, administered perorally; assay type: functional; outline: as §2
Escherichia coli [17] = test: In vitro antibacterial activity was measured against nalidixic acid resistant strain 4 from Escherichia coli KC-14; assay type: functional; outline: as §3
Pseudomonas aeruginosa [18] = test: The effect on systematic infection in mice infected with Pseudomonas aeruginosa, administered perorally; assay type: functional; outline: as §2

| MIC (Pseudomonas aeruginosa [1]) [µg/mL] | MIC (Pseudomonas aeruginosa [2]) [µg/mL] | MIC (Staphylococcus aureus [3]) [µg/mL] | MIC [4] [µg/mL] | MIC (Escherichia coli [5]) [µg/mL] | MIC (Staphylococcus aureus [6]) [µg/mL] | MIC (Enterococcus faecalis) [µg/mL] | MIC (Escherichia coli [7]) [µg/mL] | MIC (Klebsiella pneumoniae) [µg/mL] | Structure (SMILES) | ED50 (Pseudomonas aeruginosa [8]) [mg/kg] | ED50 (Escherichia coli [9]) [mg/kg] | MIC (Escherichia coli [10]) [µg/mL] | MIC (Escherichia coli [11]) [µg/mL] | MIC (Escherichia coli [12]) [µg/mL] | MIC (Escherichia coli [13]) [µg/mL] | MIC (Escherichia coli [14]) [µg/mL] | MIC (Escherichia coli [15]) [µg/mL] | ED50 (Staphylococcus aureus [16]) [mg/kg] | MIC (Escherichia coli [17]) [µg/mL] | ED50 (Pseudomonas aeruginosa [18]) [µg/mL] |
| --- | --- | --- | --- | --- | --- | --- | --- | --- | --- | --- | --- | --- | --- | --- | --- | --- | --- | --- | --- | --- |
| > 100 | > 100 | > 100 | > 100 | > 100 | > 100 | > 100 | > 100 | > 100 | CN1CCN(c2c(F)cc3c(=O)c(S(=O)(=O)O)c4scc5n4c3c2OC5)CC1 |  |  |  |  |  |  |  |  |  |  |  |
| 1.56 (≈ 4.01 µM) | 0.78 (≈ 2 µM) | 0.2 (≈ 0.514 µM) | 0.78 (≈ 2 µM) | 0.2 (≈ 0.514 µM) | 0.2 (≈ 0.514 µM) | 0.78 (≈ 2 µM) | 0.1 (≈ 0.257 µM) | 0.1 (≈ 0.257 µM) | CC1CN(c2c(F)cc3c(=O)c(C(=O)O)c4scc5n4c3c2OC5)CCN1 (centres undefined) |  |  |  |  |  |  |  |  |  |  |  |
| 1.56 (≈ 4.14 µM) | 0.39 (≈ 1.04 µM) | 0.05 (≈ 0.133 µM) | 0.1 (≈ 0.266 µM) | 0.39 (≈ 1.04 µM) | 0.05 (≈ 0.133 µM) | 0.39 (≈ 1.04 µM) | 0.39 (≈ 1.04 µM) | 0.2 (≈ 0.531 µM) | O=C(O)c1c(=O)c2cc(F)c(N3CCOCC3)c3c2n2c(csc12)CO3 |  |  |  |  |  |  |  |  |  |  |  |
| 1.56 (≈ 4.67 µM) | 6.25 (≈ 18.7 µM) | 0.1 (≈ 0.299 µM) | 0.1 (≈ 0.299 µM) | 0.39 (≈ 1.17 µM) | 0.2 (≈ 0.598 µM) | 0.78 (≈ 2.33 µM) | 0.39 (≈ 1.17 µM) | 0.2 (≈ 0.598 µM) | CN(C)c1c(F)cc2c(=O)c(C(=O)O)c3scc4n3c2c1OC4 |  |  |  |  |  |  |  |  |  |  |  |
| > 100 | > 100 | > 100 | > 100 | > 100 | > 100 | > 100 | > 100 | > 100 | CN1CCN(c2c(F)cc3c(=O)cc4scc5n4c3c2OC5)CC1 |  |  |  |  |  |  |  |  |  |  |  |
| 12.5 (≈ 33.4 µM) | 6.25 (≈ 16.7 µM) | 0.1 (≈ 0.267 µM) | 0.2 (≈ 0.534 µM) | 0.78 (≈ 2.08 µM) | 0.1 (≈ 0.267 µM) | 1.56 (≈ 4.17 µM) | 3.13 (≈ 8.36 µM) | 1.56 (≈ 4.17 µM) | O=C(O)c1c(=O)c2cc(F)c(N3CCCCC3)c3c2n2c(csc12)CO3 |  |  |  |  |  |  |  |  |  |  |  |
| 0.78 | 0.78 | 0.1 | 0.2 | 0.1 | 0.1 | 0.39 | 0.1 | 0.1 | CN1CCN(c2c(F)cc3c(=O)c(C(=O)O)c4scc5n4c3c2OC5)CC1.Cl | 17.7 | 1.01 | 0.2 | 0.39 | 0.39 | 3.13 | 1.56 | 0.39 | 8.1 | 0.2 |  |
| 1.56 (≈ 4.87 µM) | 1.56 (≈ 4.87 µM) | 0.78 (≈ 2.44 µM) | 3.13 (≈ 9.77 µM) | 0.2 (≈ 0.624 µM) | 0.78 (≈ 2.44 µM) | 3.13 (≈ 9.77 µM) | 0.2 (≈ 0.624 µM) | 0.1 (≈ 0.312 µM) | CCn1cc(C(=O)O)c(=O)c2cc(F)c(N3CCNCC3)nc21 [ENOXACIN] |  |  |  |  |  |  |  |  |  |  |  |
|  |  |  |  |  |  |  |  |  | CCn1cc(C(=O)O)c(=O)c2ccc(C)nc21 [NALIDIXIC ACID] |  |  | 100 (≈ 431 µM) | 100 (≈ 431 µM) | 100 (≈ 431 µM) | > 1600 | > 1600 | 200 (≈ 861 µM) |  | 100 (≈ 431 µM) |  |

| Structure (SMILES) | MIC (Pseudomonas aeruginosa [1]) [µg/mL] | MIC (Pseudomonas aeruginosa [2]) [µg/mL] | MIC (Staphylococcus aureus [3]) [µg/mL] | MIC [4] [µg/mL] | MIC (Escherichia coli [5]) [µg/mL] | MIC (Staphylococcus aureus [6]) [µg/mL] | MIC (Enterococcus faecalis) [µg/mL] | MIC (Escherichia coli [7]) [µg/mL] | MIC (Klebsiella pneumoniae) [µg/mL] | ED50 (Pseudomonas aeruginosa [8]) [mg/kg] | ED50 (Escherichia coli [9]) [mg/kg] | MIC (Escherichia coli [10]) [µg/mL] | MIC (Escherichia coli [11]) [µg/mL] | MIC (Escherichia coli [12]) [µg/mL] | MIC (Escherichia coli [13]) [µg/mL] | MIC (Escherichia coli [14]) [µg/mL] | MIC (Escherichia coli [15]) [µg/mL] | ED50 (Staphylococcus aureus [16]) [mg/kg] | MIC (Escherichia coli [17]) [µg/mL] | ED50 (Pseudomonas aeruginosa [18]) [µg/mL] |
| --- | --- | --- | --- | --- | --- | --- | --- | --- | --- | --- | --- | --- | --- | --- | --- | --- | --- | --- | --- | --- |
| CC1COc2c(N3CCNCC3)c(F)cc3c(=O)c(C(=O)O)cn1c23 (centres undefined) | 1.56 (≈ 4.49 µM) | 1.56 (≈ 4.49 µM) | 0.39 (≈ 1.12 µM) | 0.78 (≈ 2.25 µM) | 0.1 (≈ 0.288 µM) | 0.39 (≈ 1.12 µM) | 1.56 (≈ 4.49 µM) | 0.1 (≈ 0.288 µM) | 0.1 (≈ 0.288 µM) |  | 1.1 | 0.39 (≈ 1.12 µM) | 0.78 (≈ 2.25 µM) | 0.78 (≈ 2.25 µM) | 6.25 (≈ 18 µM) | 6.25 (≈ 18 µM) | 0.78 (≈ 2.25 µM) | 11.5 | 0.39 (≈ 1.12 µM) | 22.9 (≈ 65.9 µM) |
| Cl.O=C(O)c1cn(C2CC2)c2cc(N3CCNCC3)c(F)cc2c1=O [CIPROFLOXACIN HYDROCHLORIDE] | 0.78 | 0.78 | 0.78 | 1.56 | 0.05 | 0.2 | 0.78 |  |  |  |  |  |  |  |  |  |  |  |  |  |
| CCn1cc(C(=O)O)c(=O)c2cc(F)c(N3CCNCC3)cc21 [NORFLOXACIN] | 1.56 (≈ 4.89 µM) | 1.56 (≈ 4.89 µM) | 1.56 (≈ 4.89 µM) | 3.13 (≈ 9.8 µM) | 0.2 (≈ 0.626 µM) | 0.39 (≈ 1.22 µM) | 1.56 (≈ 4.89 µM) | 0.2 (≈ 0.626 µM) | 0.1 (≈ 0.313 µM) |  |  |  |  |  |  |  |  |  |  |  |
